# Screening data deposited in PubChem by several laboratories.
# PERK inhibitor = human PERK inhibition, primary cell-based screen; CHO PERK-DD fusion, SEAP luminescence translation reporter; Q9NZJ5; inhibition, % at 5.6 µM; 220,000 tested, 0.17% active; AID 1416;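 active means inhibition above the mean inhibition of all tested compounds plus 3 SD, set separately per screening campaign, cut at about 2.9% in these data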;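 further: PERK kinase domain activated by AP20187 dimerizer at 100 nM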
# STAT1 act = increases IFN-gamma driven STAT1 reporter signal; NIH 3T3 STAT1-luciferase reporter, luminescence; 100% = IFN-gamma alone, no compound; activation (% of control), % at 5.5 µM; 200,000 tested, 2.6% active;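 active means activation above the screen-wide mean activation plus 3 SD, cut at about 130% in these data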
# NF-kB neuron act = NF-kB expression increase, human neuronal cells; NF-kB reporter expression; hits give high values; AID 1239; fold change at 12.5 µM; 190,000 tested, 1.6% active; in the data active means fold change above about 3.3
# Mdm2 ligase inh = blocks human Mdm2 ubiquitin ligase activity; cell-based MDM2 ubiquitination luciferase reporter, 2 h; 0 = plate control, 100 = twice control, blank-subtracted; 210,000 tested, 0.11% active; signal enhancement, % at 5 µM; Q00987;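 active means signal enhancement of 30% or more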;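 further: luminescence tracks abundance of the self-degrading MDM2-luciferase fusion protein; higher signal means inhibition of MDM2 E3 ligase activity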
#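 System: stable MDM2–luciferase fusion reporter cells / Input: 2000 cells seeded into each well / Schedule: 4 h settle plus 2 h compound, 37 °C / Compound: single-point 5 µM / Buffer or medium: cells held in DMEM / Benchmarks: control and blank well means / Evaluation: percent signal gain over controls, blank-subtracted / Measured by: luciferase luminescence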
# APP 5'UTR act = activates APP 5'UTR luciferase reporter. SH-SY5Y APP 5'UTR luciferase reporter, luminescence; zero percent = DMSO vehicle wells. activation, % at 2 µM. 190,000 tested, 1% active. AID 1276;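 active means activation above a set limit, based on mean plus 3 SD of controls, cut at about 140% in these data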
# AHR act = human AHR activation | P35869 | AID 2796 | AHR-responsive luciferase reporter cells, luminescence | 320,000 tested, 2.5% active | activation, % at 5 µM; in the data active means activation above about 47%
# Target sequence (P35869 whole entry, looked up): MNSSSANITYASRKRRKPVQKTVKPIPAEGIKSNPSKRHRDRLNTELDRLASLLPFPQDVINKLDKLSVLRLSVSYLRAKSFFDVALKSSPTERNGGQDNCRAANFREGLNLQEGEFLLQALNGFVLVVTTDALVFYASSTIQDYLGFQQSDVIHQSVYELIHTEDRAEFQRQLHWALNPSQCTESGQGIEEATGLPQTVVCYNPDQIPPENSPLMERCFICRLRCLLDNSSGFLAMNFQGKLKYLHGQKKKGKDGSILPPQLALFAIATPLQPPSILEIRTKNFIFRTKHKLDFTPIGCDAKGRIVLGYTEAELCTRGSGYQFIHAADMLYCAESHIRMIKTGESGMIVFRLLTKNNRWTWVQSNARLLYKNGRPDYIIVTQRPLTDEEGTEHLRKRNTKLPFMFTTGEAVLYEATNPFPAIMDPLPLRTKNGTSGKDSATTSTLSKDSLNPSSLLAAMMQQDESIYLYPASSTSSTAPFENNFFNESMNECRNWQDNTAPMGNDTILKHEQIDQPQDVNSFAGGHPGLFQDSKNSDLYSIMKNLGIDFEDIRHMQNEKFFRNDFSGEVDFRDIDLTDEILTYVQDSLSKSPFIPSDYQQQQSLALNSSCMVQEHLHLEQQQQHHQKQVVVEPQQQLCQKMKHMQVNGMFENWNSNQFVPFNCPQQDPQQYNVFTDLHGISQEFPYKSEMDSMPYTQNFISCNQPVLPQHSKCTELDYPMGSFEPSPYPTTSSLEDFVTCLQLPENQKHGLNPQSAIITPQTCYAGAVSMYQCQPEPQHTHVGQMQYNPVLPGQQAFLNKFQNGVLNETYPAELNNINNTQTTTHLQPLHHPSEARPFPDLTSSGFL
# STAT1 act conf = STAT1 activation, confirmation assay; shares compounds with STAT1 act; NIH 3T3 STAT1-luciferase reporter, IFN-gamma potentiation, luminescence; 100% = IFN-gamma EC80 alone, no compound; activation (% of control), % at 5.7 µM; 1,200 tested, 97% active;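 active means activation above a set limit carried over from the earlier primary STAT1 screen, cut at about 140% in these data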
# NFkB act STAT1ct = NF-kappaB activation in STAT1 activator counter-screen | HEK293T NF-kB luciferase reporter, TNF-alpha stimulated, luminescence; 100% = TNF-alpha with vehicle only | activation (% of control), % at 5.7 µM | shares compounds with STAT1 act | 1,200 tested, 43% active;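 active means activation above the mean of solvent-only control wells plus 3 SD, set per campaign, cut at about 130% in these data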;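 further: TNF-alpha given at a submaximal dose yielding about 80% of full reporter signal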
# STAT3 act 2 = activates human STAT3, counter-screen to STAT1 activators; 1,200 tested, 46% active; U3A cells STAT3-luciferase reporter, IL-6, luminescence; cells lack STAT1; 100 = IL-6 alone, no compound effect; shares compounds with STAT1 act; activation (% of control), % at 5.7 µM; AID 1316;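 active means activation above the solvent-only control well mean plus 3 SD, set per plate batch, cut at about 110% in these data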;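 further: higher means more STAT3 reporter activation so hits are non-selective activators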
# A number is an active result; 0 = inactive; - = no result shown. Hits are enriched below; roughly 4.5% of the tested compounds scored in any of these assays.
SMILES,PERK inhibitor,STAT1 act,NF-kB neuron act,Mdm2 ligase inh,APP 5'UTR act,AHR act,STAT1 act conf,NFkB act STAT1ct,STAT3 act 2
Cc1ccc(C(=O)c2cc3ccccc3o2)cc1,0,157,3.9,0,148,0,195,139,0
CCNS(=O)(=O)c1ccc(CCC(=O)NCc2ccc3c(c2)OCO3)cc1,-,-,-,-,-,0,-,-,-
COc1ccc2oc(C(=O)c3ccccc3)c(N)c2c1,0,173.6,6.13,0,144.5,0,175.5,141.5,0
O=C(N/N=C/C(Cl)=C/c1ccccc1)c1ccncc1,0,0,0,0,0,0,-,-,-
CCOC(=O)c1ccc(NC(=O)C(=O)NCc2ccccn2)cc1,0,0,0,0,0,0,-,-,-
C#Cc1cccc(C(=O)N2CCCC(Nc3cccc(F)c3)C2)c1 (stereo unspecified),-,-,-,-,-,0,-,-,-
COc1ccc(-n2ncc3c(NCC4CCCO4)ncnc32)cc1 (stereo unspecified),0,172,0,0,0,0,182,0,122
COc1ccc(NC(=O)N/C=C/c2ccccc2)cc1,0,156.4,0,0,0,0,168.4,141.9,0
CCCn1nc(NC(=O)c2cccs2)c2cc3ccccc3nc21,0,0,0,0,0,0,-,-,-
CC(C)NC(=O)NC(=O)COc1ccc(Br)cc1Br,0,178.6,5.12,0,203.4,0,234.9,0,0
CC(C)Cc1ccc(/C=C/C(=O)N2CCOCC2)cc1,0,146,3.8,0,0,0,-,-,-
O=C(C[n+]1ccn(-c2ccccc2)c1)c1ccc([N+](=O)[O-])cc1,-,-,-,-,-,0,-,-,-
O=C(Nc1ccc2c(c1)OCO2)Nc1cnccn1,0,0,0,0,0,0,-,-,-
Cc1ccc2nc(NC(=O)CCn3cccc3)sc2c1,0,152.3,0,0,0,0,141.1,0,0
Cc1[nH]n(-c2ccccc2)c(=O)c1C=NCc1ccco1,0,157.1,3.79,0,0,0,185.8,0,118.1
COc1ccc(OC)c(S(=O)(=O)N2CCC(C(=O)NC3CCCC3)CC2)c1,-,-,-,-,-,0,-,-,-
Cc1cccc(N/C=C/c2onc(C)c2[N+](=O)[O-])c1,0,155.2,0,0,0,0,199.0,141.2,0
N#CC1=C(N)NC(SCC(=O)O)=C(C#N)C12CCCC2,0,0,0,0,0,0,-,-,-
CC1C/C(=C/c2ccccn2)C(=O)/C(=C/c2ccccn2)C1 (stereo unspecified),0,234.8,0,46.0,0,0,0,0,0
COC(=O)c1sc2nc3c(cc2c1N)CCCC3,0,165.3,8.23,0,164.4,0,227.1,148.1,0
Fc1cccc(-c2cc3nc4c(c(N5CCOCC5)n3n2)CCCC4)c1,0,0,0,0,0,0,-,-,-
COc1ccc(Nc2oc(-c3ccc(Cl)cc3)nc2C#N)cc1,0,174,3.3,0,0,0,208,135,124
CCCCS(=O)Cc1ccccc1 (stereo unspecified),0,0,0,0,0,0,-,-,-
Cc1ccn2c(c1)nc(=S)n2C(=O)c1ccco1,0,217,8.5,0,161,0,193,152,122
Cc1c(C(=O)Nc2cccc([N+](=O)[O-])c2)csc1-c1ccccc1,0,165.2,3.84,0,194.4,0,237.7,0,139.4
SMILES,PERK inhibitor,STAT1 act,NF-kB neuron act,Mdm2 ligase inh,APP 5'UTR act,AHR act,STAT1 act conf,NFkB act STAT1ct,STAT3 act 2
Cc1ccc(-c2ccnc3c(Br)c(C)nn23)cc1,-,-,-,-,-,0,-,-,-
COC(=O)CSc1nc2ccc(C)cc2cc1C#N,0,153.1,11.3,0,0,0,275.1,152.5,0
CCOc1ccc(NC(=O)c2ccc(N3CC4CC(C3)c3cccc(=O)n3C4)c(N)c2)cc1 (stereo unspecified),-,-,-,-,-,0,-,-,-
Cc1c(NC(=O)C(C)Oc2ccc(Br)cc2)c(=O)n(-c2ccccc2)n1C (stereo unspecified),-,-,-,-,-,0,-,-,-
CCCOc1ccc(NC(=O)CC2C(=O)N(C)C(=S)N2Cc2cccs2)cc1 (stereo unspecified),0,0,0,0,-,0,-,-,-
Cc1ccc(C)c(C(=O)CSc2nnnn2C(C)C)c1,0,0,0,0,0,0,-,-,-
CCCCCCNCC(=O)N1CCC(Cc2ccccc2)CC1,-,-,-,-,-,0,-,-,-
CCOC(=O)c1sc2nc3c(cc2c1N)COC(C)(CC)C3 (stereo unspecified),0,200.8,7.32,0,174.8,0,287.2,145.6,0
CCCN1C=CC(=C/C=C(\C#N)C(=O)OCC)C=C1,0,164,0,0,0,0,183,0,134
N#Cc1cccc(NC(=O)Cn2c3[n+](c4ccc(C(F)(F)F)cc42)CCCCC3)c1,0,0,0,0,-,0,-,-,-
COc1cc(CC(=O)OCC(=O)NC2CCCCCC2)cc(OC)c1OC,-,-,-,-,-,0,-,-,-
O=C(O)C(Cc1ccccc1)N1C(=O)c2cccc3cccc(c23)C1=O (stereo unspecified),0,0,0,0,0,0,-,-,-
Cc1ccc(-c2ocnc2C(=O)Nc2ccccc2NC(=O)c2ccccn2)cc1,-,-,-,-,-,0,-,-,-
Cc1cccc(CC(C)NC(=O)c2oc3c(F)cccc3c2C)n1 (stereo unspecified),-,-,-,-,-,0,-,-,-
Cc1ccc(C(=O)NC2=NCCS2)cc1,0,-,-,-,-,0,-,-,-
CCOc1ccc2nc(SCC#N)c(C#N)cc2c1,0,165.0,0,0,0,0,165.6,0,0
O=C(NC(=S)Nc1ccc(F)cc1)c1ccc2c(c1)OCCO2,0,152.5,0,0,212.6,0,210.7,0,0
COc1ccc(C(=O)/C=C2/C(=O)Nc3ccccc32)cc1OC,-,-,-,-,-,0,-,-,-
CCc1cc2c(=O)[nH]c(-c3ccccn3)nc2s1,0,152.5,0,0,0,0,188.7,136.7,0
COc1ccc2c(=O)cc(-c3ccccc3F)oc2c1,0,-,-,0,-,0,-,-,-
COc1ccc(C(=O)Nc2ccccc2C(=O)Nc2cccc(C)n2)cc1,-,-,-,-,-,0,-,-,-
CCCCN(C)S(=O)(=O)c1cc2c3c(c1)CCC(=O)N3CCC2,-,-,-,-,-,0,-,-,-
c1cncc(-c2nc3cc4ccccc4cc3[nH]2)c1,0,155.9,0,0,154.3,55.5,226.0,0,0
